{"source": "ChEMBL document CHEMBL5724801", "about": "“EUbOPEN Chemogenomics Library - Multiplex” (2024)", "tested_on": "HEK-293T", "test": "Multiplex assay against HEK293T", "type": "toxicity, cell-based", "details": "human", "method_in_brief": "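Live cells were stained at seeding with Hoechst33342, BioTracker Green Microtubule Cytoskeleton Dye, MitoTracker Red and Annexin V Alexa Fluor 680. Following compound addition, they were imaged on a CQ1 microscope at 37°C and 5% CO2 and gated by CellPathfinder machine learning into Hoechst high-intensity objects or normal cells, with normal cells split into healthy, pyknosed or fragmented nuclei and pyknosed cells into mitotic or apoptotic. Tubulin, mitochondrial-mass and membrane-permeability phenotypes are per cents of healthy-nucleus cells.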", "key": {"[1]": {"details": "12 h, 1 µM, compound concentration 1 uM"}, "[2]": {"details": "12 h, 10 µM, compound concentration 10 uM"}, "[3]": {"details": "24 h, 1 µM, compound concentration 1 uM"}, "[4]": {"details": "24 h, 10 µM, compound concentration 10 uM"}, "[5]": {"details": "48 h, 1 µM, compound concentration 1 uM"}, "[6]": {"details": "48 h, 10 µM, compound concentration 10 uM"}}, "note": "Several values for one entry are separate records, joined by “and”; a condition that tells them apart may be missing. Equal values may be shown once."}
{"smiles": "Cc1ccc(-c2c(C(=O)CF)n(CCCO)c3ncnc(N)c23)cc1", "values": [{"measurement": "Population Apoptotic (%)", "setting": "[1]", "value": "10.53% and 14.63%"}, {"measurement": "Population Fragmented Nuclei (%)", "setting": "[1]", "value": "2.38% and 4.08%"}, {"measurement": "Population Hoechst High Intensity Objects (%)", "setting": "[1]", "value": 0, "unit": "%"}, {"measurement": "Population Membrane Permeable-Phenotype (%)", "setting": "[1]", "value": "0% and 5.56%"}, {"measurement": "Population Mitotic Cells (%)", "setting": "[1]", "value": "89.47% and 85.37%"}, {"measurement": "Population Normal (%)", "setting": "[1]", "value": 100, "unit": "%"}, {"measurement": "Population Pyknosed Nuclei (%)", "setting": "[1]", "value": "38.78% and 83.67%"}, {"measurement": "Total Cell Count", "setting": "[1]", "value": "294 and 147"}, {"measurement": "Population Apoptotic (%)", "setting": "[2]", "value": "9.68% and 15.93%"}, {"measurement": "Population Fragmented Nuclei (%)", "setting": "[2]", "value": "5.7% and 4.44%"}, {"measurement": "Population Hoechst High Intensity Objects (%)", "setting": "[2]", "value": "0.33% and 0%"}, {"measurement": "Population Membrane Permeable-Phenotype (%)", "setting": "[2]", "value": "1.91% and 0%"}, {"measurement": "Population Mitochondria Different-Phenotype (%)", "setting": "[2]", "value": "38.22% and 25%"}, {"measurement": "Population Mitotic Cells (%)", "setting": "[2]", "value": "90.32% and 84.07%"}, {"measurement": "Population Normal (%)", "setting": "[2]", "value": "99.67% and 100%"}, {"measurement": "Population Pyknosed Nuclei (%)", "setting": "[2]", "value": "41.61% and 83.7%"}, {"measurement": "Population Tubulin-Different-Phenotype (%)", "setting": "[2]", "value": "17.83% and 37.5%"}, {"measurement": "Total Cell Count", "setting": "[2]", "value": "299 and 135"}, {"measurement": "Population Apoptotic (%)", "setting": "[3]", "value": "6.73% and 15.13%"}, {"measurement": "Population Fragmented Nuclei (%)", "setting": "[3]", "value": "3.4% and 2.5%"}, {"measurement": "Population Hoechst High Intensity Objects (%)", "setting": "[3]", "value": 0, "unit": "%"}, {"measurement": "Population Membrane Permeable-Phenotype (%)", "setting": "[3]", "value": "2.86% and 0%"}, {"measurement": "Population Mitochondria Different-Phenotype (%)", "setting": "[3]", "value": "14.57% and 8.11%"}, {"measurement": "Population Mitotic Cells (%)", "setting": "[3]", "value": "93.27% and 84.87%"}, {"measurement": "Population Normal (%)", "setting": "[3]", "value": 100, "unit": "%"}, {"measurement": "Population Tubulin-Different-Phenotype (%)", "setting": "[3]", "value": "10.86% and 5.41%"}, {"measurement": "Total Cell Count", "setting": "[3]", "value": "470 and 160"}, {"measurement": "Population Apoptotic (%)", "setting": "[4]", "value": "19.61% and 24.07%"}, {"measurement": "Population Fragmented Nuclei (%)", "setting": "[4]", "value": "2.25% and 2.94%"}, {"measurement": "Population Healthy Nuclei (%)", "setting": "[4]", "value": "74.77% and 33.53%"}, {"measurement": "Population Hoechst High Intensity Objects (%)", "setting": "[4]", "value": 0, "unit": "%"}, {"measurement": "Population Membrane Permeable-Phenotype (%)", "setting": "[4]", "value": "0.9% and 0%"}, {"measurement": "Population Mitotic Cells (%)", "setting": "[4]", "value": "80.39% and 75.93%"}, {"measurement": "Population Normal (%)", "setting": "[4]", "value": 100, "unit": "%"}, {"measurement": "Population Pyknosed Nuclei (%)", "setting": "[4]", "value": "22.97% and 63.53%"}, {"measurement": "Population Tubulin-Different-Phenotype (%)", "setting": "[4]", "value": "24.4% and 8.77%"}, {"measurement": "Total Cell Count", "setting": "[4]", "value": "444 and 170"}, {"measurement": "Population Fragmented Nuclei (%)", "setting": "[5]", "value": "1.92% and 2.58%"}, {"measurement": "Population Healthy Nuclei (%)", "setting": "[5]", "value": "88.16% and 57.22%"}, {"measurement": "Population Hoechst High Intensity Objects (%)", "setting": "[5]", "value": 0, "unit": "%"}, {"measurement": "Population Membrane Permeable-Phenotype (%)", "setting": "[5]", "value": "5.14% and 2.7%"}, {"measurement": "Population Mitochondria Different-Phenotype (%)", "setting": "[5]", "value": "13.34% and 21.62%"}, {"measurement": "Population Mitotic Cells (%)", "setting": "[5]", "value": "97.67% and 83.33%"}, {"measurement": "Population Normal (%)", "setting": "[5]", "value": 100, "unit": "%"}, {"measurement": "Population Apoptotic (%)", "setting": "[6]", "value": "7.29% and 16.44%"}, {"measurement": "Population Fragmented Nuclei (%)", "setting": "[6]", "value": "3.41% and 2.51%"}, {"measurement": "Population Healthy Nuclei (%)", "setting": "[6]", "value": "87.23% and 60.8%"}, {"measurement": "Population Hoechst High Intensity Objects (%)", "setting": "[6]", "value": 0, "unit": "%"}, {"measurement": "Population Membrane Permeable-Phenotype (%)", "setting": "[6]", "value": "3.58% and 0.83%"}, {"measurement": "Population Mitochondria Different-Phenotype (%)", "setting": "[6]", "value": "25.47% and 33.88%"}, {"measurement": "Population Mitotic Cells (%)", "setting": "[6]", "value": "92.71% and 83.56%"}, {"measurement": "Population Normal (%)", "setting": "[6]", "value": 100, "unit": "%"}]}
{"smiles": "CCOC(=O)c1c(/C(C#N)=C\\N)c2ccc(Cl)c(Cl)c2n1C", "values": [{"measurement": "Population Apoptotic (%)", "setting": "[1]", "value": "10.92% and 11.11%"}, {"measurement": "Population Fragmented Nuclei (%)", "setting": "[1]", "value": "1.47% and 6.57%"}, {"measurement": "Population Healthy Nuclei (%)", "setting": "[1]", "value": "63.42% and 21.17%"}, {"measurement": "Population Hoechst High Intensity Objects (%)", "setting": "[1]", "value": "0.59% and 0%"}, {"measurement": "Population Membrane Permeable-Phenotype (%)", "setting": "[1]", "value": "0.47% and 0%"}, {"measurement": "Population Mitochondria Different-Phenotype (%)", "setting": "[1]", "value": "35.81% and 27.59%"}, {"measurement": "Population Mitotic Cells (%)", "setting": "[1]", "value": "89.08% and 88.89%"}, {"measurement": "Population Normal (%)", "setting": "[1]", "value": "99.41% and 100%"}, {"measurement": "Population Pyknosed Nuclei (%)", "setting": "[1]", "value": "35.1% and 72.26%"}, {"measurement": "Total Cell Count", "setting": "[1]", "value": "341 and 137"}, {"measurement": "Population Apoptotic (%)", "setting": "[2]", "value": "10.34% and 8.77%"}, {"measurement": "Population Fragmented Nuclei (%)", "setting": "[2]", "value": "2.88% and 1.83%"}, {"measurement": "Population Healthy Nuclei (%)", "setting": "[2]", "value": "59.94% and 28.66%"}, {"measurement": "Population Hoechst High Intensity Objects (%)", "setting": "[2]", "value": "0.64% and 0%"}, {"measurement": "Population Membrane Permeable-Phenotype (%)", "setting": "[2]", "value": "0.53% and 0%"}, {"measurement": "Population Mitochondria Different-Phenotype (%)", "setting": "[2]", "value": "26.74% and 19.15%"}, {"measurement": "Population Mitotic Cells (%)", "setting": "[2]", "value": "89.66% and 91.23%"}, {"measurement": "Population Normal (%)", "setting": "[2]", "value": "99.36% and 100%"}, {"measurement": "Population Pyknosed Nuclei (%)", "setting": "[2]", "value": "37.18% and 69.51%"}, {"measurement": "Total Cell Count", "setting": "[2]", "value": "314 and 164"}, {"measurement": "Population Apoptotic (%)", "setting": "[3]", "value": "15.32% and 13.98%"}, {"measurement": "Population Fragmented Nuclei (%)", "setting": "[3]", "value": "1.11% and 3.87%"}, {"measurement": "Population Healthy Nuclei (%)", "setting": "[3]", "value": "78.41% and 36.13%"}, {"measurement": "Population Hoechst High Intensity Objects (%)", "setting": "[3]", "value": "0.18% and 0%"}, {"measurement": "Population Membrane Permeable-Phenotype (%)", "setting": "[3]", "value": "1.18% and 0%"}, {"measurement": "Population Mitochondria Different-Phenotype (%)", "setting": "[3]", "value": "15.29% and 16.07%"}, {"measurement": "Population Mitotic Cells (%)", "setting": "[3]", "value": "84.68% and 86.02%"}, {"measurement": "Population Normal (%)", "setting": "[3]", "value": "99.82% and 100%"}, {"measurement": "Population Pyknosed Nuclei (%)", "setting": "[3]", "value": "20.48% and 60%"}, {"measurement": "Population Tubulin-Different-Phenotype (%)", "setting": "[3]", "value": "5.88% and 5.36%"}, {"measurement": "Population Apoptotic (%)", "setting": "[4]", "value": "10.47% and 16.46%"}, {"measurement": "Population Fragmented Nuclei (%)", "setting": "[4]", "value": "1.69% and 1.2%"}, {"measurement": "Population Healthy Nuclei (%)", "setting": "[4]", "value": "80.17% and 51.2%"}, {"measurement": "Population Hoechst High Intensity Objects (%)", "setting": "[4]", "value": 0, "unit": "%"}, {"measurement": "Population Membrane Permeable-Phenotype (%)", "setting": "[4]", "value": "1.05% and 1.18%"}, {"measurement": "Population Mitochondria Different-Phenotype (%)", "setting": "[4]", "value": "14.21% and 7.06%"}, {"measurement": "Population Mitotic Cells (%)", "setting": "[4]", "value": "89.53% and 83.54%"}, {"measurement": "Population Normal (%)", "setting": "[4]", "value": 100, "unit": "%"}, {"measurement": "Population Pyknosed Nuclei (%)", "setting": "[4]", "value": "18.14% and 47.59%"}, {"measurement": "Population Tubulin-Different-Phenotype (%)", "setting": "[4]", "value": "7.11% and 4.71%"}, {"measurement": "Total Cell Count", "setting": "[4]", "value": "474 and 166"}, {"measurement": "Population Apoptotic (%)", "setting": "[5]", "value": "7.43% and 15.94%"}, {"measurement": "Population Fragmented Nuclei (%)", "setting": "[5]", "value": "4.65% and 2.55%"}, {"measurement": "Population Healthy Nuclei (%)", "setting": "[5]", "value": "86.28% and 72.26%"}, {"measurement": "Population Hoechst High Intensity Objects (%)", "setting": "[5]", "value": 0, "unit": "%"}, {"measurement": "Population Membrane Permeable-Phenotype (%)", "setting": "[5]", "value": "4.76% and 3.03%"}, {"measurement": "Population Mitochondria Different-Phenotype (%)", "setting": "[5]", "value": "8.8% and 13.13%"}, {"measurement": "Population Mitotic Cells (%)", "setting": "[5]", "value": "92.57% and 84.06%"}, {"measurement": "Population Normal (%)", "setting": "[5]", "value": 100, "unit": "%"}, {"measurement": "Population Pyknosed Nuclei (%)", "setting": "[5]", "value": "9.06% and 25.18%"}, {"measurement": "Population Apoptotic (%)", "setting": "[6]", "value": "9.24% and 19.3%"}, {"measurement": "Population Fragmented Nuclei (%)", "setting": "[6]", "value": "4.82% and 1.55%"}, {"measurement": "Population Healthy Nuclei (%)", "setting": "[6]", "value": "85.93% and 80.75%"}, {"measurement": "Population Hoechst High Intensity Objects (%)", "setting": "[6]", "value": "0% and 0.92%"}, {"measurement": "Population Membrane Permeable-Phenotype (%)", "setting": "[6]", "value": "5.88% and 2.31%"}, {"measurement": "Population Mitochondria Different-Phenotype (%)", "setting": "[6]", "value": "11.04% and 11.15%"}, {"measurement": "Population Mitotic Cells (%)", "setting": "[6]", "value": "90.76% and 80.7%"}, {"measurement": "Population Normal (%)", "setting": "[6]", "value": "100% and 99.08%"}, {"measurement": "Population Pyknosed Nuclei (%)", "setting": "[6]", "value": "9.25% and 17.7%"}]}
